# Source: PubChem BioAssay
# Gli-Sufu antag – Gli-Sufu pathway antagonism | Sufu-KO-LIGHT fibroblasts, Gli luciferase reporter luminescence | inhibition, % at 5 µM | AID 588413 | 0.74% of 340,000 active;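 active = inhibition above about 55%, limit read from the data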;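 also: 0% = DMSO-treated cells and 100% = wells with medium but no cells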
# 697 NFkB inh – inhibitors of the PMA/ionomycin-induced NF-kB reporter in 697 B cells | 697 B-cell NF-kB luciferase reporter, 16 h | inhibition, % at 4 µM | 0.33% of 330,000 active | AID 435022; in the data active = inhibition above about 35%
# CHOP inh – blocks CHOP induction under ER stress; 3.8% of 220,000 active; inhibition, % at 10 µM; CHO-K1 CHOP-promoter luciferase, tunicamycin-induced, 15-18 h; AID 2732;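 active = compounds that reduced the stress-induced luciferase reporter signal by more than about 70% of percent inhibition, limit read from the data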;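 also: 0% = tunicamycin plus vehicle and 100% = wells without tunicamycin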
# CHOP UPR activ – activators of apoptotic arm of unfolded protein response (CHOP); 0.34% of 330,000 active; CHO-CHOP luciferase reporter, UPR activation, luminescence; percent of tunicamycin response over DMSO baseline; activation, % at 10 µM; AID 449763;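 active = at 10 µM dose, activation of 40% or more, normalized to positive control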;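 also: 100% = tunicamycin at 10 µg/mL and 0% = DMSO alone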
#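 System: CHO-CHOP luciferase reporter cell line | Buffer or medium: F12 medium containing 10% fetal bovine serum | Doses: One dose, 10 µM in 0.5% DMSO | Times: 6 h compound exposure at 37 °C after overnight seeding | Signal: Luciferase luminescence | Read-out: % activation vs tunicamycin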
# UPR XBP1 act – activators of adaptive arm of unfolded protein response (XBP1) | AID 463104 | 0.33% of 330,000 active | activation, % at 20 µM | CHO-XBP1 luciferase reporter, IRE1-XBP1 UPR activation, luminescence; percent of tunicamycin response, DMSO as zero;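 active = versus positive control, 20 µM dose yields 30% or more activation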;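 also: 100% = tunicamycin at 10 µg/mL and 0% = DMSO only wells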
#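 Material: IRE1-XBP1 luciferase reporter CHO line / Quantity: one thousand reporter cells per well / Buffer or medium: F12 with 10% serum / Compound: 20 µM single concentration, DMSO 1% / Times: 6 h treatment, 37 °C / Detection: Steady-Glo luciferase glow luminescence, 10 min after reagent addition / Benchmarks: tunicamycin high, DMSO low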
# Jurkat NFkB inh – lowers PMA/ionomycin-induced NF-kB signal in Jurkat cells | PMA/ionomycin-induced NF-kB luciferase reporter, luminescence | inhibition, % at 4 µM | 0.53% of 330,000 active | AID 435003; in the data active = inhibition above about 50%
# * hit, by the source's call; · = not tested or not shown. Rows were chosen to be rich in hits. Some 3.9% of all compounds tested hit in one or more screens of this group.
SMILES,Gli-Sufu antag,697 NFkB inh,CHOP inh,CHOP UPR activ,UPR XBP1 act,Jurkat NFkB inh
C(=NOCc1ccccc1)c1cccnc1,-39,·,·,·,·,·
Cc1noc(C)c1CSCC(=O)Nc1ccccc1N1CCCCC1,·,-25,·,0,1,3
CCn1c(SC)nnc1C1CCCN(CC(=O)Nc2ccccc2N2CCOCC2)C1 (configuration not stated),4,-1,·,-1,0,-16
O=C(NC(CSCc1ccccc1)C(=O)N/N=C/c1ccc(O)cc1O)c1ccc([N+](=O)[O-])cc1 (configuration not stated),76*,-7,69,-2,-2,50
COc1ccc(-c2n(CC(=O)OC3CC(C)CCC3C(C)C)c3ccccc3[n+]2C)cc1 (configuration not stated),86*,·,87*,·,·,·
O=C(Nc1c(Cl)cc(Cl)cc1C(=O)NCc1cccnc1)c1ccc(Cl)cc1Cl,3,5,29,-1,-4,-6
Cc1ccc(C(=O)Nc2nnc(NC(=S)Nc3ccccc3)s2)cc1,-5,-94,70*,2,1,-7
CC(C)(C)Nc1nc(N2CCCC2)nc(N2CCCC2)n1,-42,-15,77*,1,-5,45
CC1CCCC(C)N1C(=O)COC(=O)CNC(=O)c1ccccc1F (configuration not stated),-5,27,·,-2,2,-8
Oc1cccc(C(O)CNCc2ccc(OCc3ccc(Cl)cc3Cl)cc2)c1 (configuration not stated),10,-3,104*,-1,2,-14
Cc1cccc(S(=O)(=O)c2c(N)n(/N=C/c3ccccc3)c3nc4ccccc4nc23)c1,1,8,11,4,-3,6
CCN1CCN(C(=O)c2ccc(Cl)c(S(=O)(=O)N(C)c3ccccc3)c2)CC1,3,-10,·,-3,-1,9
Cc1cc(C(C)(C)C)oc1C(=O)N(CC(=O)NC1CCCC1)c1cccc(C(F)(F)F)c1,33,-13,83*,-1,0,12
O=C(CN1CCN(S(=O)(=O)c2ccccc2)CC1)Nc1cccc(C(F)(F)F)c1,47,-22,79*,-1,-2,-11
O=C(Nc1ccc(NC(=O)c2cccs2)cc1)c1ccc(Br)o1,-11,-6,90*,1,3,-14
CC1(C)Cc2c(sc3nc(N/N=C/c4ccccc4)[nH]c(=O)c23)CO1,-15,-27,81*,3,11,-27
COc1cccc2c1C(=O)c1c(O)c3c(c(O)c1C2=O)CC(O)(C(C)=O)CC3OC1CC(O)C(O)C(C)O1 (configuration not stated),55*,·,·,·,·,·
O=C(Nc1ncc(Cc2ccc(C(F)(F)F)cc2)s1)c1ccc(-c2cccc([N+](=O)[O-])c2)o1,23,-18,15,2,0,22
COc1cc(NC(=O)c2cccc(NC3=NC4CS(=O)(=O)CC4S3)c2)cc(OC)c1OC (configuration not stated),3,6,·,0,-3,7
CCOc1ccc(Br)cc1C(=O)Nc1ccc(C(=O)NCC(C)C)cc1,21,17,83*,0,5,-9
N#Cc1c(NCCCO)nc(NCc2ccccc2)c2c1CCN(Cc1ccccc1)C2,7,-80,88*,3,-5,-26
Cc1oc2ccc(O)cc2c1C(=O)c1ccc(Cl)cc1,-28,-21,71*,6,6,-10
CCOc1ccc(NC(=O)C2CCC(CNc3c(N4CCCCC4)c(=O)c3=O)CC2)cc1 (configuration not stated),8,2,-6,-2,-4,0
Cn1c(-c2ncc(F)cc2F)cc2onc(-c3c(F)cccc3Cl)c2c1=O,-101,-99,·,7,-4,0
COc1cc(C(=O)Oc2ccccc2OC(=O)c2cc(OC)c(OC)c(OC)c2)cc(OC)c1OC,-2,·,·,·,·,·
CN(c1ccccc1)S(=O)(=O)c1cccc(NC(=O)C2CCCO2)c1 (configuration not stated),5,-13,·,-3,-3,-6
O=c1c2cc(N3CCOCC3)ccc2[nH]c(=S)n1Cc1ccc(Cl)cc1,-51,-129,70*,4,0,-48
O=[N+]([O-])c1cc(C(F)(F)F)ccc1NCCNC(=S)Nc1ccc(Cl)cc1,-3,-9,86*,2,6,-12
Cc1cc2ncn(C(=O)c3c(-c4ccccc4)noc3C)c2cc1C,-4,13,72*,0,-3,15
